In ChEMBL document CHEMBL1145138, “Design and synthesis of 4-azaindoles as inhibitors of p38 MAP kinase” (J Med Chem, 2003):

Experiments:
[1] = molecular target: Mitogen-activated protein kinase 14 (Rattus norvegicus) (UniProt P70618); assay: In vivo percent inhibition of LPS stimulated TNF alpha synthesis in rat at a concentration of 30 mg/kg; assay type: functional, organism-based; design: dose 30 mg/kg
Method in brief: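 Female Wistar/Han rats, 8 per group, were dosed orally at −30 min with compound in CMC vehicle (0.9% NaCl, 0.5% Na-CMC, 0.4% polysorbate 80, 0.9% benzyl alcohol) or with vehicle alone. LPS 50 μg/kg was given ip at 0 h. At 1.5 h, blood was taken by cardiocentesis after CO₂ euthanasia, and serum TNFα was measured by ELISA against vehicle controls.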

[2] = molecular target: Mitogen-activated protein kinase 14 (Homo sapiens, UniProt Q16539); assay: In vitro inhibitory concentration against Mitogen-activated protein kinase p38 alpha
Chain of Mitogen-activated protein kinase 14 (Q16539 whole entry): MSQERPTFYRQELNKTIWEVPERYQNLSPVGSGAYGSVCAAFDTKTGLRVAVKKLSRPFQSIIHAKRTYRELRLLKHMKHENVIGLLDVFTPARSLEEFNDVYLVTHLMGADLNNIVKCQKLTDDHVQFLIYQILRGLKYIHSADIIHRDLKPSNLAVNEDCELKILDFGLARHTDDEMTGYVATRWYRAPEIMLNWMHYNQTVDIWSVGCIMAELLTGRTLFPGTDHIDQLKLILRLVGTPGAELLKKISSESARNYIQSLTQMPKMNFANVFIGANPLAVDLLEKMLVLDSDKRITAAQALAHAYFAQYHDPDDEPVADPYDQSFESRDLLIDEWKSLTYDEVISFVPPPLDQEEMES

[3] = CL at a dose of 10 mg/Kg administered to female hanover-wistar rat intravenously; assay type: ADME, organism-based; details: in vivo, iv
Method in brief: (§1)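 Female Wistar/Han rats weighing 180–220 g, 3 per dose regime, received a single 10 mg/kg IV bolus in 50% cyclodextran/water. Blood was drawn under CO₂:O₂ (60:40) via orbital sinus or cardiac puncture at 1, 3, 6, 8 and 24 h. Plasma was protein-precipitated with acetonitrile, diluted in 50 mM formate buffer and quantified by LC/MS.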

[4] = T 1/2 at a dose of 10 mg/Kg administered to female hanover-wistar rat per orally; assay type: ADME, organism-based; details: in vivo, po
Method in brief: (§2)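 Female Wistar/Han rats (180–220 g, n=3 per regime) received a single 10 mg/kg oral suspension in 0.9% NaCl, 0.5% Na-CMC, 0.4% polysorbate 80 and 0.9% benzyl alcohol. Blood was taken at 1, 3, 6, 8 and 24 h by orbital sinus or cardiac puncture. Plasma drug was measured by LC/MS after acetonitrile precipitation; the comparison arm was a 10 mg/kg IV bolus.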

[5] = T 1/2 at a dose of 10 mg/Kg administered to female hanover-wistar rat intravenously; assay type: ADME, organism-based; details: in vivo, iv; method in brief: as §1
[6] = C max at a dose of 10 mg/Kg administered to female hanover-wistar rat per orally; assay type: ADME, organism-based; design: dose 10 mg/Kg, route oral; details: in vivo, po; method in brief: as §2
[7] = AUC at a dose of 10 mg/Kg administered to female hanover-wistar rat intravenously; assay type: ADME, organism-based; details: plasma, iv; method in brief: as §1
[8] = C max at a dose of 10 mg/Kg administered to female hanover-wistar rat intravenously; assay type: ADME, organism-based; design: dose 10 mg/Kg, route intravenous; details: in vivo, iv; method in brief: as §1
[9] = test system: Rattus norvegicus; assay: AUC at a dose of 10 mg/Kg administered to female hanover-wistar rat per orally; assay type: ADME, organism-based, Plasma; details: in vivo, po; method in brief: as §2
[10] = T max at a dose of 10 mg/Kg administered to female hanover-wistar rat per orally; assay type: ADME, organism-based; details: in vivo, po; method in brief: as §2
[11] = Bioavailability at a dose of 10 mg/Kg administered to female hanover-wistar rat per orally; assay type: ADME, organism-based; details: in vivo, po; method in brief: as §2
[12] = molecular target: Mitogen-activated protein kinase 14 (Rattus norvegicus) (UniProt P70618); assay: In vivo percent inhibition of LPS stimulated TNF alpha synthesis in rat at a concentration of 10 mg/kg

Chain of Mitogen-activated protein kinase 14 (Rattus norvegicus) (P70618 whole entry): as the sequence (Q16539 whole entry) above, with I17V, L48H, T263A, D321E, L332F counted along it

inhibition [1] [%]	IC50 [2] [µM]	Structure (SMILES)	other results
41	0.024	CCn1c(-c2ccncc2)c(-c2ccc(F)cc2)c2ncccc21	–
69	0.005	OCCCCNc1cc(-c2[nH]c3cccnc3c2-c2ccc(F)cc2)ccn1	–
44	–	Fc1ccc(-c2c(-c3ccncc3)oc3cccnc23)cc1	–
–	0.003	CCC(O)CNc1cc(-c2[nH]c3cccnc3c2-c2ccc(F)cc2)ccn1 (configuration not stated)	inhibition [12]: 85%
75	1.97	Fc1ccc(-c2c(-c3ccncc3)n(CCN3CCCCC3)c3cccnc23)cc1	–
–	3.3	Nc1ncnc2c1cc(-c1ccncc1)n2-c1ccc(F)cc1	–

The next lines start with the molecule.

Structure (SMILES)	inhibition [1] [%]	IC50 [2] [µM]	other results
OCCNc1cc(-c2[nH]c3cccnc3c2-c2ccc(F)cc2)ccn1	88	0.003	–
Fc1ccc(-c2c(-c3ccncc3)[nH]c3cncnc23)cc1	26	0.895	–
C[C@@H](O)CNc1cc(-c2[nH]c3cccnc3c2-c2ccc(F)cc2)ccn1	76	0.001	clearance [3]: 1 L/h/kg; half-life [4]: 1.5 h; half-life [5]: 2.9 h; Cmax [6]: 2.8 µM; AUC [7]: 27.5 µM·h; Cmax [8]: 8.8 µM; AUC [9]: 8.4 µM·h; Tmax [10]: 1 h; bioavailability [11]: 30.5%
Cn1c(-c2ccncc2)c(-c2ccc(F)cc2)c2ncccc21	53	0.098	–
